Source: ChEMBL document CHEMBL3259728, “Design, synthesis and biological evaluation of some novel substituted quinazolines as antitumor agents” (2014)

What was measured:
Format in all cases: functional
IGROV-1 [1] = assay: Cytotoxicity against human IGROV1 cells after 48 hrs by SRB assay; settings: IGROV-1, 48 h
How it was run: (§1)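 NCI 60-cell-line panel of human tumour lines from nine cancer types. Continuous 48 h exposure at five 10-fold dilutions from 10^-4 to 10^-8 M, with 5-FU as positive control. SRB protein stain read spectrophotometrically at time zero, untreated control and each concentration. GI50, TGI and LC50 were derived from the [(Ti−Tz)/(C−Tz)]×100 growth relations, and out-of-range values are given as > or < the tested limits.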

KM12 [2] = assay: Growth inhibition of human KM12 cells assessed as cell growth at 10^-6 M after 48 hrs by SRB assay; settings: KM12, 48 h, read-out: Activity
HCT-116 = assay: Growth inhibition of human HCT116 cells assessed as cell growth at 10^-4 M after 48 hrs by SRB assay; settings: HCT-116, 48 h, read-out: Activity
MDA-MB-435 [3] = assay: Growth inhibition of human MDA-MB-435 cells assessed as cell growth at 10^-5 M after 48 hrs by SRB assay; settings: MDA-MB-435, 48 h, read-out: Activity
MDA-MB-435 [4] = assay: Growth inhibition of human MDA-MB-435 cells assessed as cell growth at 10^-6 M after 48 hrs by SRB assay; settings: MDA-MB-435, 48 h, read-out: Activity
NCI-H23 = assay: Growth inhibition of human NCI-H23 cells assessed as cell growth at 10^-6 M after 48 hrs by SRB assay; settings: NCI-H23, 48 h, read-out: Activity
[5] = Growth inhibition of human OVCAR5 cells assessed as cell growth at 10^-5 M after 48 hrs by SRB assay; settings: OVCAR-5, 48 h, read-out: Activity
SF-268 [6] = assay: Growth inhibition of human SF268 cells assessed as cell growth at 10^-8 M after 48 hrs by SRB assay; settings: SF-268, 48 h, read-out: Activity
SF-268 [7] = assay: Growth inhibition of human SF268 cells assessed as cell growth at 10^-4 M after 48 hrs by SRB assay; settings: SF-268, 48 h, read-out: Activity
786-0 [8] = assay: Growth inhibition of human 786-0 cells assessed as cell growth at 10^-8 M after 48 hrs by SRB assay; settings: 786-0, 48 h, read-out: Activity
How it was run: (§2)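 Five-dose NCI panel protocol. Each dose (10^-4 to 10^-8 M, 10-fold steps) was given as 48 h continuous exposure, and protein was measured by SRB staining. Percentage growth at each level is [(Ti−Tz)/(C−Tz)]×100, where Tz is time-zero absorbance and C is untreated control.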

[9] = Growth inhibition of human OVCAR8 cells assessed as cell growth at 10^-4 M after 48 hrs by SRB assay; settings: OVCAR-8, 48 h, read-out: Activity
SNB-19 [10] = assay: Cytotoxicity against human SNB19 cells after 48 hrs by SRB assay; settings: SNB-19, 48 h; how it was run: as §1
[11] = Growth inhibition of human Hs578T cells assessed as cell growth at 10^-4 M after 48 hrs by SRB assay; settings: Hs-578T, read-out: Activity
SNB-19 [12] = assay: Growth inhibition of human SNB19 cells assessed as cell growth at 10^-5 M after 48 hrs by SRB assay; settings: SNB-19, 48 h, read-out: Activity
COLO 205 = assay: Cytotoxicity against human COLO205 cells after 48 hrs by SRB assay; settings: COLO 205, 48 h; how it was run: as §1
SN12C = assay: Growth inhibition of human SN12C cells assessed as cell growth at 10^-4 M after 48 hrs by SRB assay; settings: read-out: Activity
SNB-19 [13] = assay: Growth inhibition of human SNB19 cells assessed as cell growth at 10^-8 M after 48 hrs by SRB assay; settings: SNB-19, 48 h, read-out: Activity
IGROV-1 [14] = assay: Growth inhibition of human IGROV1 cells assessed as cell growth at 10^-6 M after 48 hrs by SRB assay; settings: IGROV-1, 48 h, read-out: Activity
[15] = Growth inhibition of human OVCAR4 cells assessed as cell growth at 10^-8 M after 48 hrs by SRB assay; settings: OVCAR-4, 48 h, read-out: Activity
786-0 [16] = assay: Growth inhibition of human 786-0 cells assessed as cell growth at 10^-5 M after 48 hrs by SRB assay; settings: 786-0, 48 h, read-out: Activity; how it was run: as §2
CCRF-CEM [17] = assay: Growth inhibition of human CCRF-CEM cells assessed as cell growth at 10^-5 M after 48 hrs by SRB assay; settings: read-out: Activity; how it was run: as §2
LOX IMVI = assay: Cytotoxicity against human LOXIMVI cells after 48 hrs by SRB assay; how it was run: as §1
ACHN = assay: Growth inhibition of human ACHN cells assessed as cell growth at 10^-5 M after 48 hrs by SRB assay; settings: read-out: Activity; how it was run: as §2
CCRF-CEM [18] = assay: Growth inhibition of human CCRF-CEM cells assessed as cell growth at 10^-7 M after 48 hrs by SRB assay; settings: read-out: Activity; how it was run: as §2
PC-3 = assay: Growth inhibition of human PC3 cells assessed as cell growth at 10^-7 M after 48 hrs by SRB assay; settings: PC-3, 48 h, read-out: Activity
[19] = Growth inhibition of human Hs578T cells assessed as cell growth at 10^-6 M after 48 hrs by SRB assay; settings: Hs-578T, read-out: Activity
[20] = Growth inhibition of human OVCAR3 cells assessed as cell growth at 10^-8 M after 48 hrs by SRB assay; settings: OVCAR-3, 48 h, read-out: Activity
SNB-75 = assay: Growth inhibition of human SNB75 cells assessed as cell growth at 10^-4 M after 48 hrs by SRB assay; settings: SNB-75, 48 h, read-out: Activity
MDA-MB-468 = assay: Growth inhibition of human MDA-MB-468 cells assessed as cell growth at 10^-5 M after 48 hrs by SRB assay; settings: MDA-MB-468, 48 h, read-out: Activity
KM12 [21] = assay: Growth inhibition of human KM12 cells assessed as cell growth at 10^-5 M after 48 hrs by SRB assay; settings: KM12, 48 h, read-out: Activity
SK-OV-3 = assay: Growth inhibition of human SKOV3 cells assessed as cell growth at 10^-8 M after 48 hrs by SRB assay; settings: SK-OV-3, 48 h, read-out: Activity
[22] = Growth inhibition of human RXF393 cells assessed as cell growth at 10^-7 M after 48 hrs by SRB assay; settings: RXF 393, 48 h, read-out: Activity
[23] = read-out: LC50 (the source's name)
[24] = read-out: pLC50 (the source's name) (converted)

SMILES: Cc1ccc(-c2nc3ccc(Cl)cc3c(=O)n2/N=C/c2ccccc2)cc1
- GI50 (IGROV-1 [1]; read-out: GI50): 3.69 µM
- CC50 (IGROV-1 [1]; [23]): > 100 µM
- TGI (IGROV-1 [1]; read-out: TGI): > 100 µM
- GI50 (IGROV-1 [1]; read-out: pGI50 (converted)): 3.72 µM
- CC50 (IGROV-1 [1]; [24]): > 100 µM
- TGI (IGROV-1 [1]; read-out: pTGI): > 100 µM
- growth at 1 µM (KM12 [2]): 91%
- growth at 100 µM (HCT-116): 21%
- growth at 10 µM (MDA-MB-435 [3]): 59%
- growth at 1 µM (MDA-MB-435 [4]): 87%
- growth at 1 µM (NCI-H23): 87%
- growth at 10 µM [5]: 74%
- growth at 0.01 µM (SF-268 [6]): 91%
- growth at 100 µM (SF-268 [7]): 36%
- growth at 0.01 µM (786-0 [8]): 90%
- growth at 100 µM [9]: 27%
- GI50 (SNB-19 [10]; read-out: GI50): 5 µM
- CC50 (SNB-19 [10]; [23]): > 100 µM
- TGI (SNB-19 [10]; read-out: TGI): > 100 µM
- GI50 (SNB-19 [10]; read-out: pGI50 (converted)): 5.01 µM
- CC50 (SNB-19 [10]; [24]): > 100 µM
- TGI (SNB-19 [10]; read-out: pTGI): > 100 µM
- growth at 100 µM [11]: -9%
- growth at 10 µM (SNB-19 [12]): 34%
- GI50 (COLO 205; read-out: GI50): 9 µM
- LC50 (concentration killing 50% of cells) (COLO 205; read-out: LC50): > 100 µM
- TGI (COLO 205; read-out: TGI): > 100 µM
- GI50 (COLO 205; read-out: pGI50 (converted)): 8.91 µM
- LC50 (concentration killing 50% of cells) (COLO 205; read-out: pLC50 (converted)): > 100 µM
- TGI (COLO 205; read-out: pTGI): > 100 µM
- growth at 100 µM (SN12C): 42%
- growth at 0.01 µM (SNB-19 [13]): 96%
- growth at 1 µM (IGROV-1 [14]): 71%
- growth at 0.01 µM [15]: 95%
- growth at 10 µM (786-0 [16]): 18%
- growth at 10 µM (CCRF-CEM [17]): 86%
- GI50 (LOX IMVI; read-out: GI50): 70.1 µM
- CC50 (LOX IMVI; [23]): > 100 µM
- TGI (LOX IMVI; read-out: TGI): > 100 µM
- GI50 (LOX IMVI; read-out: pGI50 (converted)): 70.8 µM
- CC50 (LOX IMVI; [24]): > 100 µM
- TGI (LOX IMVI; read-out: pTGI): > 100 µM
- growth at 10 µM (ACHN): 10%
- growth at 0.1 µM (CCRF-CEM [18]): 97%
- growth at 0.1 µM (PC-3): 90%
- growth at 1 µM [19]: 84%
- growth at 0.01 µM [20]: 100%
- growth at 100 µM (SNB-75): -43%
- growth at 10 µM (MDA-MB-468): 65%
- growth at 10 µM (KM12 [21]): 74%
- growth at 0.01 µM (SK-OV-3): 98%
- growth at 0.1 µM [22]: 101%
